Ki, Ratio Ki and inhibition data for 14 compounds are collected here from ChEMBL document CHEMBL1152670, “Synthesis and in vitro evaluation of aspartate transcarbamoylase inhibitors” (Bioorg Med Chem, 2009).

Assay [1] is described as follows: Inhibition of histidine-tagged Escherichia coli ATCase catalytic domain assessed as N-carbamoyl-L-aspartate formation by colorimetric assay. In short, it runs like this: (§1)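 E. coli His-tagged C3 (catalytic subunit) ATCase, purified from pEK17/EK1104, at 75 ng/mL. Assay at room temperature in 0.1 M Tris-acetate pH 8.3 with 10 mM L-aspartate. […] N-carbamoyl-L-aspartate formation was read colorimetrically. Ki and inhibition mode were taken from the kinetics.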

Assay [2] has as its system Escherichia coli. Put plainly: Ratio of compound Ki to N-phosphonacetyl-L-aspartate Ki for histidine-tagged Escherichia coli ATCase catalytic domain.
Assay [3] deals with Escherichia coli. The experiment in a line: Inhibition of histidine-tagged Escherichia coli ATCase catalytic domain assessed as N-carbamoyl-L-aspartate formation at 0.5 to 6 uM by colorimetric assay. In short, it runs like this:
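E. coli His-tagged C3 ATCase catalytic subunit (75 ng/mL), purified from strain/plasmid pEK17/EK1104, run at room temperature in 0.1 M Tris-acetate pH 8.3 with 10 mM L-aspartate. N-carbamoyl-L-aspartate formation read colorimetrically. […] Ki and inhibition mode derived from these kinetics.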

For assay [4], the system named is Escherichia coli. Put plainly: Ratio of compound Ki to (2S)-2-(2-(hydroxy(hydroxymethyl)phosphoryl)acetamido)succinic acid Ki for histidine-tagged Escherichia coli ATCase catalytic domain.
Assay [5] is described as follows: Uncompetitive inhibition of histidine-tagged Escherichia coli ATCase catalytic domain assessed as N-carbamoyl-L-aspartate formation by colorimetric assay. Summed up:
as §1

By Ki is commonly meant a measure of affinity in units of concentration, obtained from inhibition or displacement.

Active and inactive are the calls of the source. No cut-off for these calls is given here.

Turning to `O=C(O)C[C@@H](C(=O)O)N1CP(=O)(O)CC1=O`, in assay [1], the Ki entry is given as “Not Active”. Regarding `O=C(O)C[C@H](NC(=O)CP(=O)(O)CC(=O)O)C(=O)O`, the Ki in assay [1] (read-out: Ki) is 3600 nM. Further, in the assay on Escherichia coli [2], the Ratio Ki is 225. For the compound `O=C(O)C[C@H](NC(=O)CP(=O)(O)O)C(=O)O` [PALA], the Ki in assay [1] (read-out: Ki) was 16 nM. On to `O=C(O)C[C@@H](C(=O)O)N1CCP(=O)(O)CC1`, for which, in assay [1], the Ki result was “Not Active”. On to `O=C(O)C[C@H](NC(=O)C[PH](=O)O)C(=O)O`, for which, in assay [1] (read-out: Ki), the inhibitory constant (Ki) was 420 nM. The Ratio Ki in the assay with Escherichia coli [2] was 26.

With `O=C(O)CCC(=O)N[C@@H](CC(=O)O)C(=O)O`, the inhibition result in the assay on Escherichia coli [3] was “inactive”. For `O=C(O)C[C@H](NC(=O)COP(=O)(O)O)C(=O)O`, in assay [1] (read-out: Ki), the inhibition constant (Ki) was determined as 210 nM. In the assay with Escherichia coli [2], the Ratio Ki turned out to be 13. `O=C(O)C[C@H](NC(=O)CP(=O)(O)CCO)C(=O)O`: the Ratio Ki in the assay on Escherichia coli [4] was determined as 13; in the assay with Escherichia coli [2] it was 156. Also, the Ki in assay [5] stood at 2500 nM.

For `O=C(O)C[C@@H](C(=O)O)N1CCP(=O)(O)CC1=O`, the Ki in assay [1] (read-out: Ki) is 1000 nM. Besides, the Ratio Ki in the assay with Escherichia coli [2] was 63. On to `O=C(O)C[C@H](NC(=O)C[PH](=O)CO)C(=O)O` (some centres not stated), for which the Ki in assay [1] (read-out: Ki) worked out at 190 nM. For the same compound, in the assay with Escherichia coli [2], the Ratio Ki stood at 12. In the same order, the values of `O=C(O)C[C@H](NC(=O)NCP(=O)(O)O)C(=O)O` are 2100 nM and 131. With `O=C(O)C[C@H](NC(=O)OCP(=O)(O)O)C(=O)O`, the Ki result in assay [1] was “Not Active”.

For `O=C(O)CC(=O)N[C@@H](CC(=O)O)C(=O)O`, in the assay on Escherichia coli [3], the inhibition entry was “inactive”. For `O=C(O)C[C@H](NC(=O)CC(C(=O)O)C(=O)O)C(=O)O`, the inhibition result with Escherichia coli [3] was “inactive”.
